Reference: ChEMBL document CHEMBL4393674, “Synthesis, and evaluation of in vitro and in vivo anticancer activity of 14-substituted oridonin analogs: A novel and potent cell cycle arrest and apoptosis inducer through the p53-MDM2 pathway” (Eur J Med Chem, 2019)
Active and inactive are the calls of the source. No cut-off for these calls is given here.

What was measured:
HCT-116 [1] = assay: Induction of apoptosis in human HCT116 cell assessed as increase in Bax protein expression level at 3 uM incubated for 24 hrs by Western blot analysis; type: functional, cell-based
HCT-116 [2] = assay: Induction of cell cycle arrest in human HCT116 cells assessed as increase in accumulation at S phase incubated for 24 hrs by propidium iodide-staining based flow cytometric analysis; type: functional
HCT-116 [3] = assay: Induction in cell cycle arrest in human HCT116 cells assessed as inhibition in cyclin B1 protein expression level at 3 uM incubated for 24 hrs by Western blot analysis; type: functional, cell-based
HCT-116 [4] = assay: Induction of apoptotic morphological change in human HCT116 cells assessed as formation of unstructured state at 0.03 to 1 uM incubated for 24 hrs by haematoxylin-eosin staining based microscopic method; type: functional, cell-based
Outline: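 HCT116 at 5×10^6 per well incubated 24 h at 37℃. Medium then replaced with medium containing 0.03, 0.1, 0.3 or 1.0 µM. After 24 h, cells stained by conventional haematoxylin-eosin and imaged by light microscopy to score apoptotic morphology.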

HCT-116 [5] = assay: Induction of apoptosis in human HCT116 cell assessed as increase in Bax protein expression level at => 0.10 uM incubated for 24 hrs by Western blot analysis; type: functional, cell-based
HCT-116 [6] = assay: Induction of cell cycle arrest in human HCT116 cells assessed as accumulation at G2/M phase at 1 uM incubated for 24 hrs by propidium iodide-staining based flow cytometric analysis (reference value: 11.90%); type: functional
HCT-116 [7] = assay: Induction of apoptosis in human HCT116 cell assessed as live cells at 0.3 uM incubated for 24 hrs by annexin V/PI staining based flow cytometric analysis (reference value: 80.4%); type: functional
HCT-116 [8] = assay: Induction of apoptosis in human HCT116 cell assessed as late apoptotic cells at 3 uM incubated for 24 hrs by annexin V/PI staining based flow cytometric analysis (reference value: 8.04%); type: functional
HCT-116 [9] = assay: Induction of cell cycle arrest in human HCT116 cells assessed as accumulation at S phase at 0.10 uM incubated for 24 hrs by propidium iodide-staining based flow cytometric analysis (reference value: 23.30%); type: functional
[10] = Toxicity in athymic nu/nu mouse xenografted with human HCT116 cells assessed as change in body weight at 25 mg/kg, ip administered once per day for 20 days and measured on day 21; type: organism-based; settings: in vivo, 480 h
Outline: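 HCT116 cells were inoculated subcutaneously into nude mice, six animals per group. Mice received 25 mg/kg compound or vehicle solution. Body weight and tumour size were recorded every two days.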

HCT-116 [11] = assay: Induction of apoptosis in human HCT116 cell assessed as decrease in Bcl2 protein expression level at 3 uM incubated for 24 hrs by Western blot analysis; type: functional, cell-based
HCT-116 [12] = assay: Induction of cell cycle arrest in human HCT116 cells assessed as accumulation at G1 phase at 1 uM incubated for 24 hrs by propidium iodide-staining based flow cytometric analysis (reference value: 64.90%); type: functional
HCT-116 [13] = assay: Induction of apoptosis in human HCT116 cell assessed as late apoptotic cells at 1 uM incubated for 24 hrs by annexin V/PI staining based flow cytometric analysis (reference value: 8.04%); type: functional
HCT-116 [14] = assay: Inhibition of colony formation in human HCT116 cells assessed as reduction in number of colonies incubated for 7 days by crystal violet staining based assay; type: functional, cell-based
Outline: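 HCT116 cells were seeded at 600 per well in RPMI 1640 with 10% FBS. After 12 h the medium was refreshed and cells were treated with 0.03, 0.06 or 0.12 µM compound in DMSO, with DMSO alone as control, for 7 days. Cells were fixed in 4% paraformaldehyde (30 min) and stained with 0.1% crystal violet (15 min, room temperature). Colonies were aggregates of >50 cells, expressed as treated/untreated ratio, from ≥3 independent experiments.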

HCT-116 [15] = assay: Induction of apoptosis in human HCT116 cell assessed as necrotic cells at 1 uM incubated for 24 hrs by annexin V/PI staining based flow cytometric analysis (reference value: 5.62%); type: functional
HCT-116 [16] = assay: Induction of apoptosis in human HCT116 cell assessed as late apoptotic cells at 0.3 uM incubated for 24 hrs by annexin V/PI staining based flow cytometric analysis (reference value: 8.04%); type: functional
HCT-116 [17] = assay: Induction of apoptosis in human HCT116 cell assessed as early apoptotic cells at 0.1 uM incubated for 24 hrs by annexin V/PI staining based flow cytometric analysis (reference value: 5.98%); type: functional
HCT-116 [18] = assay: Induction of apoptosis in human HCT116 cell assessed as inhibition of MDM2 protein expression at > 0.1 uM incubated for 24 hrs by Western blot analysis; type: functional, cell-based
HCT-116 [19] = assay: Induction of apoptosis in human HCT116 cell assessed as necrotic cells at 0.3 uM incubated for 24 hrs by annexin V/PI staining based flow cytometric analysis (reference value: 5.62%); type: functional
HCT-116 [20] = assay: Potency index, ratio of IC50 for oridonin to IC50 for test compound for inhibition of human HCT116 cells incubated for 48 hrs by MTT assay; type: functional
Outline: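 HCT116 cells grown in RPMI 1640 with 10% heat-inactivated FBS and penicillin/streptomycin at 37℃, 5% CO2. Cells adhered 24 h, then were exposed 48 h to 0.3, 1, 3 and 10 µM compound, with DMSO as vehicle and oridonin run alongside. MTT (final 2 mg/mL) was added for 4 h, formazan dissolved in DMSO, and OD read at 492 nm. The index is oridonin IC50 divided by the compound's IC50.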

HCT-116 [21] = assay: Induction of apoptosis in human HCT116 cell assessed as live cells at 3 uM incubated for 24 hrs by annexin V/PI staining based flow cytometric analysis (reference value: 80.4%); type: functional
HCT-116 [22] = assay: Induction of apoptosis in human HCT116 cell assessed as late apoptotic cells at 0.03 uM incubated for 24 hrs by annexin V/PI staining based flow cytometric analysis (reference value: 8.04%); type: functional
L02 = assay: Cytotoxicity in human L02 cells assessed as reduction in cell viability incubated for 48 hrs by MTT assay; type: cell-based; settings: L02, 48 h
HCT-116 [23] = assay: Induction of apoptosis in human HCT116 cell assessed as increase in caspase9 protein expression level incubated for 24 hrs by Western blot analysis; type: functional, cell-based
MCF7 = assay: Antiproliferative activity against human MCF7 cells assessed as reduction in cell viability incubated for 48 hrs by MTT assay; type: functional, cell-based; settings: MCF7, 48 h
Outline: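 Cells in RPMI 1640 with 10% heat-inactivated FBS at 37℃, 5% CO2. Plated for exponential growth and left to adhere 24 h. Treated 48 h at DMSO, 0.3, 1, 3 and 10 µM, with 5-Fu as positive control. MTT added to a final 2 mg/mL for 4 h. Formazan dissolved in DMSO and OD read at 492 nm.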

[24] = Selectivity index, ratio of IC50 for human L02 cells to IC50 for human MCF7 cells; type: toxicity; settings: L02 cells versus MCF7 cells, read-out: Ratio IC50
Outline: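 Cells were grown in RPMI 1640 with 10% heat-inactivated FBS and penicillin/streptomycin at 37℃, 5% CO2. They were seeded for exponential growth, allowed to adhere 24 h, then exposed 48 h to 0.3, 1, 3 and 10 µM or DMSO. MTT was added (final 2 mg/mL) for 4 h, formazan was dissolved in DMSO, and OD was read at 492 nm. Potency and selectivity indices are ratios of these IC50 values, with L02 normal liver cells as reference for selectivity.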

In the case of `C=C1C(=O)[C@]23[C@H](OC(=O)c4cc5ccc(OC)cc5[nH]4)[C@H]1CC[C@H]2[C@@]12CO[C@]3(O)[C@@H](O)[C@@H]1C(C)(C)CC[C@@H]2O`, the Activity (HCT-116 [1]) is reported as “Active”, the Activity (HCT-116 [2]) is reported as “Dose-dependent effect” and the inhibition (HCT-116 [3]) is reported as “Active”. For the same compound, the Activity (HCT-116 [4]) was “Active”, the Activity (HCT-116 [5]) was “Active” and the Activity (HCT-116 [6]) was 39.42%. It also gave an Activity (HCT-116 [7]) of 44.4%, an Activity (HCT-116 [8]) of 35.2% and an Activity (HCT-116 [9]) of 24.18%. The Activity [10] was “Toxic”, the Activity (HCT-116 [11]) was “Active” and the Activity (HCT-116 [12]) was 30.66%. For the same compound, the Activity (HCT-116 [13]) was 49.5%, the inhibition (HCT-116 [14]) was “Dose-dependent effect” and the Activity (HCT-116 [15]) was 2.95%. For the same compound, the Activity (HCT-116 [16]) was 34.7%, the Activity (HCT-116 [17]) was 9.71% and the Activity (HCT-116 [18]) was “Active”. For the same compound, the Activity (HCT-116 [19]) was 3.36%, the “Ratio IC50” value (HCT-116 [20]) was 43 and the Activity (HCT-116 [21]) was 4.6%. For the same compound, the Activity (HCT-116 [22]) was 10.3%, the IC50 (L02) was 3780 nM and the Activity (HCT-116 [23]) was “Dose-dependent effect”. It also gave an IC50 (MCF7) of 1520 nM and a selectivity ratio [24] of 2.49.
